# This is a sample that favours compounds with a hit; in the whole collection about 1.5% have one here.
# GASC-1 inh: blocks human GASC-1 demethylase activity; GST-JMJD2C(1-420) H3K9me3 demethylation, DELFIA europium; AID 2099; inhibition, % at 2.35 µM; actives 0.069% (n = 330,000);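 active = more than half of a compound's replicate wells show inhibition beyond 50%, single wells judged on their own value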;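 note: signal counts dimethyl H3K9 product captured on neutravidin plate; 0% = median of DMSO wells and 100% = 0.3 times that DMSO median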
# GalR3 antagonist: human GalR3 antagonism; actives 0.44% (n = 360,000); inhibition, % at 3 µM; O60755; HEK293 GalR3-CNG cAMP membrane potential fluorescence; galR3 body fused to GalR1 C-terminus; AID 651719;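 active = inhibition above the screen-wide average plus 3 SD, cut at about 13% in these data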;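 note: forskolin and galanin both at EC90 stimulate the cells; cAMP rise reported by CNG channel membrane potential dye signal; 0% = forskolin plus galanin with DMSO and 100% = forskolin alone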
# 697 NFkB inh: lowers PMA/ionomycin-induced NF-kB signal in 697 B cells; actives 0.33% (n = 330,000); inhibition, % at 4 µM; 697 B-cell NF-kB luciferase reporter, 16 h; AID 435022; in the data active = inhibition above about 35%
# Jurkat NFkB inh: lowers PMA/ionomycin-induced NF-kB signal in Jurkat cells. actives 0.53% (n = 330,000). AID 435003. PMA/ionomycin-induced NF-kB luciferase reporter, luminescence. inhibition, % at 4 µM; in the data active = inhibition above about 50%
# NR2E3 ag-1: human photoreceptor-specific nuclear receptor agonism; AID 602229; inhibition of corepressor binding, % at 3.98 µM; CHO-S Gal4-NCOR/VP16-NR2E3 two-hybrid, luciferase; actives 0.35% (n = 360,000);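 active = inhibition above the mean of all tested compounds plus 3 SD, cut at about 70% in these data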;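 note: 0% = DMSO with NR2E3 transfected cells and 100% = cells lacking NR2E3 construct; higher means lower luciferase signal from less NR2E3 corepressor binding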
# Target sequence (Q9Y5X4 whole entry, looked up, the tested form may be a part): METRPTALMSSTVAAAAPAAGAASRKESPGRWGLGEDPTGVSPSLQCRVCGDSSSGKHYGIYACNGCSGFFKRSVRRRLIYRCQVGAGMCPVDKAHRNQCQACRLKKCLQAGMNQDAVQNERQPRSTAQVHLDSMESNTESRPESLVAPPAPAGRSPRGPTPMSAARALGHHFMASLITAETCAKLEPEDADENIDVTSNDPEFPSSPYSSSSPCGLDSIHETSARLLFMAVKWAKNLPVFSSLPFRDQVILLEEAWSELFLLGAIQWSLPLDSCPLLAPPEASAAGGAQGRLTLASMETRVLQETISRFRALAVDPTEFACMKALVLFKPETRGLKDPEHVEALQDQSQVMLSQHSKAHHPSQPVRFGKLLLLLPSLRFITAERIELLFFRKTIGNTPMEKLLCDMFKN
# NR2E3 ag-2: activates human photoreceptor nuclear receptor NR2E3. inhibition of corepressor binding, % at 4.78 µM. actives 0.12% (n = 320,000). GST-NR2E3/biotin-RetCOR TR-FRET, 1536-well;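 active = percent inhibition above the cutoff of mean plus 3 SD of all tested compounds, set per screening campaign, cut at about 20% in these data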;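 note: 0% = DMSO wells and 100% = biotin wells as full block of FRET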
#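 Test system: GST-NR2E3 and biotin-RetCOR proteins | Quantity: 1.35 nM GST-tagged NR2E3 final | Medium: Tris pH 7.5 | Also added: 7 nM biotin-RetCOR | Dosing: Compound at 4.8 µM, single dose | Timing: 5 h at 4 °C | Detection: Time-resolved FRET | Read-out basis: Percent inhibition | Benchmarks: Biotin wells as high control, 0.6% DMSO wells as low control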
# NR2E3 ag confirm: confirmation of human NR2E3 agonists; CHO-S mammalian two-hybrid NR2E3-NCOR, luciferase luminescence; shares compounds with NR2E3 ag-1; inhibition, % at 3.98 µM; actives 51% (n = 2,300);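 active = average inhibition above a cutoff equal to the mean inhibition of all tested compounds plus one SD, cut at about 70% in these data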;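 note: 0% = DMSO in NR2E3 cells and 100% = DMSO in cells lacking NR2E3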
# GAL4-VP16 luc: GAL4-VP16 reporter inhibition in NR2E3 agonist counterscreen; shares compounds with NR2E3 ag-1; CHO-S GAL4-VP16 luciferase reporter, luminescence; inhibition, % at 3.98 µM; actives 29% (n = 2,300); AID 624379;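 active = mean inhibition above a cutoff equal to the average over all tested compounds plus one standard deviation, cut at about 70% in these data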;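 note: luciferase from a UAS reporter driven by GAL4-VP16 transactivation; 0% = DMSO with VP16-transfected cells and 100% = DMSO with cells lacking VP16; higher means less reporter light so more repression of VP16 activity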
# Starred values were filed as active, the others as inactive; . = no result shown.
SMILES,GASC-1 inh,GalR3 antagonist,697 NFkB inh,Jurkat NFkB inh,NR2E3 ag-1,NR2E3 ag-2,NR2E3 ag confirm,GAL4-VP16 luc
CC(C)c1ccc(CC(=O)N2CCC2(C)C(=O)Nc2ccc3c(c2)OCO3)cc1 (configuration not stated),.,-6,.,.,8,.,.,.
COc1cc(C2Nc3ccc4ncccc4c3C3=C2C(=O)CC(C)(C)C3)cc(OC)c1O (configuration not stated),-2,-7,-29,-4,-14,-2,.,.
CCOc1ccc(NC(=O)Nc2cc(OCC(F)(F)F)cc(OCC(F)(F)F)c2)cc1,1,-5,0,9,5,0,.,.
Cc1ccc(NCCC(=O)c2cccs2)cc1Cl,7,-7,-41,-27,-57,4,.,.
O=c1[nH]c2ccsc2c(=O)n1CCO,-10,-3,18,-20,5,-2,.,.
Oc1ccc(CCNc2ncnc3ccc(Cl)cc23)cc1,-9,-5,-21,38,91*,1,93*,87*
CN(C(=O)COc1ccccc1C(=O)NCCOc1ccccc1)c1ccccc1,0,5,-44,10,77*,7,80*,68
Cc1ccc(Cc2c(-c3ccc(C)cc3)nc3c(Cl)cc(C(F)(F)F)cn23)cc1,.,.,.,.,60,.,-6,10
COc1ccc2cc[nH]c2c1,-4,-5,-5,11,-16,-2,.,.
N=C1SC(c2ccccc2)C(=O)N1c1ncc(Cc2ccccc2)s1 (configuration not stated),0,-3,-1,-8,71*,0,-64,-15
O=C(Nc1nncs1)c1cc(-c2ccco2)nc2ccccc12,8,-6,-33,-24,-10,.,.,.
O=[N+]([O-])c1ccc(Sc2cccc[n+]2[O-])c2nonc12,-9,-6,.,.,102*,.,-44,-7
CCN(Cc1ccncc1)C(=O)c1ccc2c(c1)S(=O)(=O)c1ccccc1C2=O,0,0,-14,-8,15,4,.,.
O=P(Nc1ccccc1)(Nc1ccccc1)c1ccccc1,.,-4,.,.,2,.,.,.
CC(C)C[C@@H](CNCC(=O)[C@H](CC(C)C)NC(=O)c1[nH]cnc1C(=O)N[C@@H](C)CN)NC(=O)c1nc[nH]c1C(=O)N[C@@H](CC(=O)O)C(=O)O,.,-5,.,.,-30,.,.,.
S=c1nc2ccccc2c2nc(-c3ccccc3)[nH]n12,-11,-3,-8,0,83*,1,-56,-63
CCCCOCCCNc1ncnc2c1[nH]c1ccccc12,-9,-6,29,39,87*,0,96*,82*
Cc1ccc(-n2nc3c(=O)n(CCCC(=O)NCc4cccc(F)c4)nc(C)c3c2C)cc1,3,-8,17,39,52,-1,20,39
CSc1nc(N)nc2c1ncn2CC(=O)N1CCN(Cc2c(C)cc(C)cc2C)CC1,6,-8,26,34,80*,.,62,68
Cc1ccccc1NC(=S)NCCC(c1ccccc1)c1ccccc1,2,-2,12,3,50,0,11,10
S=C(NCC1CCCO1)Nc1ccccc1 (configuration not stated),7,-3,-6,-8,-19,1,.,.
COc1cc(OC)c(-c2nc(-c3ccncc3)no2)cc1OC,-1,-6,25,9,-17,0,.,.
CC(O)C(NS(=O)(=O)c1ccc(Cl)cc1)C(=O)OCCOc1ccc(F)cc1 (configuration not stated),.,0,.,.,19,.,.,.
O=C(CN1C(=O)C(c2ccc(F)cc2)=NC12CCCC2)Nc1ccc(F)cc1,-2,.,0,29,75*,5,73*,54
Cc1cc(N)n2ncc(-c3ccc(F)cc3)c2n1,9,-5,-74,-77,-74,0,.,.
SMILES,GASC-1 inh,GalR3 antagonist,697 NFkB inh,Jurkat NFkB inh,NR2E3 ag-1,NR2E3 ag-2,NR2E3 ag confirm,GAL4-VP16 luc
Cc1cc(/C=N/NC(=O)c2ccc(O)cc2)c(C)n1CC(C)C,0,4,-1,2,3,-1,.,.
CS(=O)(=O)N1CCCC(c2nc(-c3ccc(S(=O)(=O)NCc4ccccc4)cc3)no2)C1 (configuration not stated),3,.,25,50,50,-2,73*,68
C=C(C)Cn1c(=O)c2c(nc3n2CC(C)CN3Cc2ccccc2)n(C)c1=O (configuration not stated),11,1,-16,-5,63,-1,13,-20
COc1ccc(/C=C2\SC(=N)N(c3nccs3)C2=O)cc1OC,-4,5,-2,-9,74*,2,24,25
O=C(N/N=C/c1ccc(F)cc1)c1cccc(NC(=O)c2ccccc2Cl)c1,4,-9,21,-9,-2,2,.,.
CC(=NNC(=S)N1CCCC1)c1ccccn1,.,-6,.,.,86*,.,-2,8
CSc1nc2ccc3nc(NC(=O)c4ccc(C)cc4)sc3c2s1,1,2,-17,-12,-10,0,.,.
O=C(NCC1CCCO1)C1CC(c2ccc(Cl)c(Cl)c2)=NO1 (configuration not stated),-7,-3,15,17,48,-1,25,19
CN1OC[C@@H]2CN[C@H](c3ccc(-c4cc5ccccc5o4)cc3)C[C@@H]21,.,.,.,.,92*,.,79*,68
CC(C)(C)c1ccc(C(=O)N2CCCC2c2cccs2)cc1 (configuration not stated),1,-8,-13,3,0,0,.,.
COc1cccc(Nc2nn3c(=O)c4ccccc4nc3s2)c1,1,.,-80,-102,-77,4,.,.
O=C(Nc1cc2c3c(c1)CC(=O)N3CCC2)C1CC1,-7,-3,7,-9,-21,-3,.,.
CSCCC(NC(=O)c1cccc(C)c1)C(=O)Nc1sccc1C(N)=O (configuration not stated),0,-1,-12,-8,-9,12,.,.
O=S(=O)(c1cccc(Br)c1)N1CCN(c2ccnc3cc(Cl)ccc23)CC1,3,-4,22,8,64,-1,65,60
CN1C(=O)c2ccc(Oc3ccccc3)cc2C1=O,-2,1,1,6,18,0,.,.
Clc1cc2cccnc2c2ncccc12,-7,-7,11,19,83*,1,95*,12
Cc1cnc(NC(=O)C2CC(=O)N(c3ccc4c(c3)OCCO4)C2)s1 (configuration not stated),5,-4,-3,0,55,.,75*,25
CC(=O)Nc1nc2ccc(NC(=O)c3ccco3)cc2s1,2,9,-44,-33,-74,2,.,.
O=C(NC1CCCCC1)N1CCN(c2ncccn2)CC1,-29,-2,5,2,13,3,.,.
